Compound activity: PubChem BioAssay, Johns Hopkins Ion Channel Center
Hits are enriched below; roughly 3.5% of the tested compounds scored in any of these assays.
MrgX1 PAM: human MrgX1 positive allosteric modulation, primary screen; 0.63% of 310,000 active; B-score at 10 µM; Q96LB2; MrgX1-HEK293, Fluo-4 calcium flux, FDSS; active compounds read high;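 active means plate-corrected calcium response at least 3 library SD above typical, normal starting fluorescence, not activating the receptor alone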;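 further: compound read alongside a low EC10 to EC30 dose of BAM8-22 agonist; peak minus trough fluorescence over baseline measured at the second addition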
Target sequence (Q96LB2 whole entry, looked up): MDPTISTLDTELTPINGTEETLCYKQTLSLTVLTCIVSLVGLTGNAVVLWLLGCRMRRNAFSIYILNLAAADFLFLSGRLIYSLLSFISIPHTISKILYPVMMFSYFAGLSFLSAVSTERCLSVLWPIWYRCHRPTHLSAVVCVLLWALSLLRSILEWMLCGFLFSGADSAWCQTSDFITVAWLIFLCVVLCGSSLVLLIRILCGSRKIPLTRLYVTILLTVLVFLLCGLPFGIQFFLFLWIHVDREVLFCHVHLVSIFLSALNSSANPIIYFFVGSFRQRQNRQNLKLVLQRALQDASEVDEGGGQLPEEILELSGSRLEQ
MrgX1 agonist: activates human MrgX1 receptor signaling; AID 588627; B-score at 10 µM; Q96LB2; MrgX1-HEK293 cells, Fluo-4 calcium fluorescence, agonist mode; active compounds read high; 0.44% of 310,000 active;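 active means calcium response B-score plate-corrected fluorescence ratio at least 3 library SD, with starting fluorescence B-score inside 5 SD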
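Assay system: MrgX1-expressing HEK293 cells / Amount: fifteen thousand cells per well / Doses: test compound in the initial addition of three / Timing: cells plated overnight, dye loaded 0.5 h 37 °C, 0.5 h room temperature / Technique: kinetic calcium dye fluorescence, Fluo-4 NW / Control set: positive and negative controls per plate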
RGS4 act: potentiators or activators of RGS4 | 0.92% of 310,000 active | AID 463111 | B-score at 10 µM | HEK293 M3R/inducible RGS4, carbachol calcium flux Fluo4; active compounds read low;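 active means B-score of the integrated calcium signal more than 4 SD below the library mean, with starting fluorescence not abnormally high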;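 further: negative B-score means reduced calcium response which marks RGS4 activation or potentiation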
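Test system: HEK293 cells with stable M3R and inducible RGS4; also added: carbachol at ECmax as muscarinic agonist stimulus; schedule: dye loading 30 min 37 °C, buffer rest 30 min RT; technique: kinetic calcium fluorescence imaging with Fluo4-AM dye, 2 µM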
MrgX1 antag: human MrgX1 receptor antagonism, primary screen. MRGX1-HEK293 calcium flux, Fluo-4, BAM8-22 antagonism; active compounds read low. B-score at 10 µM. 1.3% of 310,000 active. AID 588676;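 active means calcium-response B-score plate-corrected more than 3 library SD below zero, starting fluorescence within 5 deviations, no agonist response on first addition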;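 further: peak minus trough fluorescence over baseline after final BAM8-22 challenge near maximal dose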
RGS4 block: human RGS4 inhibition | P49798 | HEK293 M3R/RGS4 inducible, Fluo-4 calcium flux; active compounds read high; triggered by carbachol at its EC20 | B-score at 10 µM | 0.45% of 310,000 active | AID 463165;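 active means B-score, a plate-corrected calcium signal, over three deviations above library mean, with baseline fluorescence within five deviations of library mean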;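 further: RGS4 expression induced by doxycycline in cells with stable M3 receptor; B-score is computed from the integrated fluorescence ratio over baseline after carbachol; higher B-score means a larger calcium signal and so more RGS4 inhibition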
Target sequence (P49798 whole entry, looked up): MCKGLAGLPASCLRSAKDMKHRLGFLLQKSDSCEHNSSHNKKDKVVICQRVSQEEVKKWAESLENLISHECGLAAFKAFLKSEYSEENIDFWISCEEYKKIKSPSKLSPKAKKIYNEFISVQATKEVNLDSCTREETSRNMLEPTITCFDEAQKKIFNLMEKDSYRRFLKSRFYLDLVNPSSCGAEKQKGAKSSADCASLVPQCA
MrgX1 antag conf: reconfirmed antagonist of human MrgX1 receptor signaling; shares compounds with MrgX1 antag; MrgX1-HEK293, BAM8-22 calcium flux, Fluo-4; active compounds read low; remaining BAM8-22 calcium response % of control (active compounds read low), % at 10 µM; 19% of 2,300 active; AID 602420;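 active means remaining agonist calcium response no higher than 100% minus 3 SD of agonist-only control wells, with starting fluorescence near control levels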;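 further: agonist BAM8-22 given at a near maximal EC90 to ECmax level; peak minus minimum fluorescence divided by baseline after agonist addition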
HEK293 Ca flux: activity in parental HEK293 cells lacking MrgX1; shares compounds with MrgX1 antag; Fluo-4 calcium fluorescence, FDSS; fluorescence ratio F(max-min)/F0 at 10 µM; 2% of 4,000 active; AID 624111;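 active means duplicate-averaged calcium fluorescence ratio at least three times the standard deviation of buffer wells, a nonspecific response in parental cells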
HEK293 Ca counter: MrgX1 allosteric activator counter-screen hit in parental HEK293 cells; 0.4% of 4,000 active; fluorescence ratio F(max-min)/F0 at 10 µM; shares compounds with MrgX1 antag; parental HEK293 calcium flux, Fluo-4 fluorescence ratio; active compounds read high; AID 624114;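 active means calcium fluorescence ratio, averaged over duplicates, at least 3 SD of the buffer-well ratio, meaning a nonspecific response in receptor-free cells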;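 further: untransfected parental HEK293 lacking MrgX1 used as counterscreen for MrgX1 allosteric activators; fluorescence change taken during the second addition on a kinetic imager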
HEK293 Ca cntr2: MrgX1 activator counter-screen hit in parental HEK293 cells | Fluo-4 calcium fluorescence (FDSS); active compounds read high | 8.7% of 4,000 active | shares compounds with MrgX1 antag | fluorescence ratio F(max-min)/F0 at 10 µM | AID 624115;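 active means calcium fluorescence ratio at least three times the spread of buffer wells, meaning a non-specific response in parental cells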
* = called active by the depositor; i = inactive; . = not tested or not shown.

SMILES	MrgX1 PAM	MrgX1 agonist	RGS4 act	MrgX1 antag	RGS4 block	MrgX1 antag conf	HEK293 Ca flux	HEK293 Ca counter	HEK293 Ca cntr2
C/C(=N\NC(=O)c1ccncc1)c1cc2ccccc2o1	i	i	i	i	i	.	.	.	.
CN1C(=O)N(C)C2C1N(CN1CCCCC1)C(=O)N2CN1CCCCC1 (stereo not given)	i	i	i	-4.9*	i	84%*	i	i	i
COc1ccc(S(=O)(=O)n2nc(-c3cc(OC)c(OC)c(OC)c3)cc2N)cc1OC	i	i	.	i	.	.	.	.	.
Cc1ccccc1CN1CCN(S(=O)(=O)c2cccc3nsnc23)CC1	i	i	i	-11*	i	i	i	i	i
CCCOC(=O)C1=C(C)NC2=C(C(=O)C(C(=O)OC)C(C)C2)C1c1ccc(N(CC)CC)cc1 (stereo not given)	i	i	i	-7.8*	i	i	i	i	i
OCCN1CCN(CC/C=C2/c3ccccc3CSc3ccccc32)CC1	i	i	i	i	i	.	.	.	.
CCN(CC)c1ccc2c(Cl)c(Br)c(=O)oc2c1	i	i	i	-14*	i	i	0.037*	i	i
Cc1ccc(NC(=O)C2Cc3ccccc3CN2C(=O)c2ccccc2)cc1Cl (stereo not given)	i	i	i	i	i	.	.	.	.
CCC(C)NS(=O)(=O)c1ccc(OC)c(Cl)c1Cl (stereo not given)	i	i	i	i	i	.	.	.	.
Cc1ccc(NC(=O)CSc2nnc(-c3ccncc3)n2C)cc1S(=O)(=O)N1CCOCC1	i	i	i	i	i	.	.	.	.
Cc1cccc(C(C)C)c1NC(=O)c1ccc(CN(c2ccccc2)S(=O)(=O)c2ccccc2)cc1	i	i	i	i	i	.	.	.	.
CCC1CCCCN1CCCNC(=O)C1CCCN(S(=O)(=O)N2CC(C)CC(C)C2)C1 (stereo not given)	i	i	i	i	i	.	.	.	.
CCOC(=O)CSc1nc2sc3c(c2c(=O)n1-c1ccc(OCC)cc1)CCN(C)C3	i	i	i	i	i	.	.	.	.
COc1cc2cc(CN(CCO)S(=O)(=O)c3ccccc3Cl)c(=O)[nH]c2cc1OC	i	i	i	-7.7*	i	i	i	i	i
CCC(C)(C)n1nnnc1C(c1ccc(C)cc1)N1CCC(C)CC1 (stereo not given)	i	i	i	i	i	.	.	.	.
COc1ccc(OC)c(/C=N/NC(=O)c2ccc(Cn3cc([N+](=O)[O-])cn3)o2)c1	i	i	i	i	i	.	.	.	.
CCc1cc(=O)oc2cc(OC(C)=O)cc(OC(C)=O)c12	i	i	i	-8.3*	i	i	i	i	i
Cc1ccc2c(c1)cc(CN(Cc1ccc3c(c1)OCO3)S(=O)(=O)c1ccccc1)c1nnnn12	i	i	i	-4.5*	i	i	i	i	i
Cc1cc(C)cc(NC(=O)c2cc(S(=O)(=O)N3CCCC3)cn2C)c1	i	i	i	-6.9*	i	i	i	i	i
CC(=O)/C(N=Nc1cccc(C(F)(F)F)c1)=C(\C)O	i	i	i	i	i	.	.	.	.
Cc1cccc(-n2ncc3c(NCCc4ccc(S(N)(=O)=O)cc4)ncnc32)c1	i	i	i	-5.5*	i	82%*	i	i	i
Nc1cccnc1Sc1cc(Cl)c(Cl)cc1Cl	i	i	i	-6.5*	i	i	i	i	i
CC(=O)Nc1ccc(S(=O)(=O)Nc2nc3nc(-c4ccccc4)cc(-c4ccccc4)n3n2)cc1	i	i	i	-6.4*	i	81%*	i	i	i
O=C(NC(=S)NCC1CCCO1)c1ccco1 (stereo not given)	i	i	i	-25*	i	i	i	i	i
Cc1ccc(S(=O)(=O)NCCCCCC(=O)Nc2cccc(C)c2)cc1	i	i	i	i	i	.	.	.	.
SMILES	MrgX1 PAM	MrgX1 agonist	RGS4 act	MrgX1 antag	RGS4 block	MrgX1 antag conf	HEK293 Ca flux	HEK293 Ca counter	HEK293 Ca cntr2
Oc1c(Br)cc(Br)cc1CNc1cnc2ccccc2c1	i	i	i	i	i	.	.	.	.
COc1ccc(C(=O)Nc2ccc(C(=O)N3CCC(C)CC3)cc2)cc1OC	i	i	i	i	i	.	.	.	.
Cc1ccccc1CNS(=O)(=O)c1ccc2c(c1)OCCO2	i	i	i	-4.7*	i	i	i	i	i
COc1ccc(-n2c(O)c(/C=N/NS(=O)(=O)c3cccc([N+](=O)[O-])c3)c3ccccc3c2=O)cc1OC	i	i	i	i	i	.	.	.	.
CC1=C[C@H](C)[C@H](c2c(F)cccc2Cl)CC1=O	i	i	i	i	i	.	.	.	.
CCn1nc(C)c(CN2CCCC(C(=O)c3cccc(OC(C)C)c3)C2)c1C (stereo not given)	i	i	i	i	i	.	.	.	.
COc1ccc(NC(=O)c2cc(S(=O)(=O)N3CCOCC3)ccc2N2CCOCC2)cc1	i	i	i	i	i	.	.	.	.
CCN(c1cccc(C)c1)S(=O)(=O)c1cc2c3c(c1)CCN3C(=O)CC2	i	i	i	-11*	i	77%*	i	i	i
CCOC(=O)Cn1cc(C(=O)C(C)(C)C)c2ccccc21	i	i	i	-4.9*	i	i	i	i	i
O=[N+]([O-])c1ccc(N/N=C/c2ccc(OCc3cccc4ccccc34)cc2)nc1	i	i	i	i	i	.	.	.	.
CCCCn1c(=O)[nH]c(=O)c2c1nc(-c1ccccc1F)n2Cc1ccccc1OC	i	i	i	i	i	.	.	.	.
COc1ccc(C(=O)N/N=C/c2sc(N3CCOCC3)nc2-c2ccccc2)cc1OC	i	i	i	i	i	.	.	.	.
Cc1ccccc1OCC(=O)N1CCc2ccccc2C1	i	i	i	i	i	.	.	.	.
Cc1cc(NC(=O)CCCC(=O)O)nc(C)n1	i	i	i	-6.4*	i	i	i	i	i
Cc1cccc2cc(CN(CC3CCCO3)C(=O)c3ccco3)c(=O)[nH]c12 (stereo not given)	i	i	i	-8.3*	i	i	i	i	i
